Measured values from ChEMBL document CHEMBL2086239, “Synthesis and biological evaluation of combretastatin-amidobenzothiazole conjugates as potential anticancer agents” (Eur J Med Chem, 2012).
Values belong to the compound of their own block, whether it stands above or below them. Active and inactive are the calls of the source. No cut-off for these calls is given here.

Legend:
Type in all cases: functional
[1] = system: NCI-H522; assay: Growth inhibition of human NCI-H522 cells after 48 hrs by SRB assay; settings: NCI-H522, 48 h
How it was run: (§1)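 NCI 60-cell-line screen: after preliminary screening, tested at five dose concentrations on 59 human tumour lines covering leukemia, lung, colon, CNS, melanoma, ovarian, renal, prostate and breast.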

[2] = system: MCF7; assay: Cytotoxicity against human MCF7 cells after 48 hrs assessed as inhibition of cell growth at 10 uM after 48 hrs by SRB assay relative to control; settings: MCF7, 48 h, read-out: GI
How it was run: (§2)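 SRB protein assay in DMEM with 10% FBS at 37 °C, 5% CO2, 100% relative humidity. Cells seeded in 96-well plates, incubated 24 h, then exposed to drug at 10 µM for 48 h and processed per standard protocol. Absorbance read at 560 nm; growth percentage calculated for test wells relative to control wells.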

[3] = system: SW-620; assay: Growth inhibition of human SW620 cells after 48 hrs by SRB assay; settings: SW-620, 48 h
How it was run: (§3)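 NCI 60-cell-line panel, five-dose testing after preliminary screen; sulforhodamine B protein assay in DMEM with 10% FBS, 37 °C, 5% CO2, 100% humidity. Cells seeded and incubated 24 h before compound addition, then exposed 48 h. Absorbance read at 560 nm; growth percentage relative to control wells; GI50 taken as concentration giving 50% growth inhibition.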

[4] = system: HCT-15; assay: Growth inhibition of human HCT15 cells after 48 hrs by SRB assay; settings: HCT-15, 48 h; how it was run: as §1
[5] = system: NCI-H23; assay: Growth inhibition of human NCI-H23 cells after 48 hrs by SRB assay; settings: NCI-H23, 48 h; how it was run: as §1
[6] = system: NCI-H322M; assay: Growth inhibition of human NCI-H322M cells after 48 hrs by SRB assay; how it was run: as §1
[7] = system: EKVX; assay: Growth inhibition of human EKVX cells after 48 hrs by SRB assay; how it was run: as §1
[8] = system: CAKI-1; assay: Growth inhibition of human Caki1 cells after 48 hrs by SRB assay; settings: CAKI-1, 48 h; how it was run: as §1
[9] = system: THP-1; assay: Cytotoxicity against human THP1 cells after 48 hrs assessed as inhibition of cell growth at 10 uM after 48 hrs by SRB assay relative to control; settings: THP-1, 48 h, read-out: GI; how it was run: as §2
[10] = system: MDA-MB-231; assay: Growth inhibition of human MDA-MB-231 cells after 48 hrs by SRB assay; settings: MDA-MB-231, 48 h; how it was run: as §1
[11] = system: OVCAR-4; assay: Growth inhibition of human OVCAR4 cells after 48 hrs by SRB assay; settings: OVCAR-4, 48 h; how it was run: as §1
[12] = system: COLO 205; assay: Cytotoxicity against human COLO205 cells after 48 hrs assessed as inhibition of cell growth at 10 uM after 48 hrs by SRB assay relative to control; settings: COLO 205, 48 h, read-out: GI; how it was run: as §2
[13] = system: KM12; assay: Growth inhibition of human KM12 cells after 48 hrs by SRB assay; settings: KM12, 48 h; how it was run: as §1
[14] = system: SK-MEL-5; assay: Growth inhibition of human SK-MEL-5 cells after 48 hrs by SRB assay; settings: SK-MEL-5, 48 h; how it was run: as §3
[15] = system: NCI-H460; assay: Growth inhibition of human NCI-H460 cells after 48 hrs by SRB assay; settings: NCI-H460, 48 h; how it was run: as §1
[16] = system: MDA-MB-435; assay: Growth inhibition of human MDA-MB-435 cells after 48 hrs by SRB assay; settings: MDA-MB-435, 48 h; how it was run: as §1
[17] = system: IGROV-1; assay: Growth inhibition of human IGROV1 cells after 48 hrs by SRB assay; settings: IGROV-1, 48 h; how it was run: as §1
[18] = system: Malme-3M; assay: Growth inhibition of human MALME-3M cells after 48 hrs by SRB assay; how it was run: as §1
[19] = system: IMR-32; assay: Cytotoxicity against human IMR32 cells after 48 hrs assessed as inhibition of cell growth at 10 uM after 48 hrs by SRB assay relative to control; settings: IMR-32, 48 h, read-out: GI; how it was run: as §2
[20] = system: MOLT-4; assay: Growth inhibition of human MOLT4 cells after 48 hrs by SRB assay; settings: MOLT-4, 48 h; how it was run: as §1
[21] = system: HOP-62; assay: Growth inhibition of human HOP62 cells after 48 hrs by SRB assay; settings: HOP-62, 48 h; how it was run: as §1
[22] = system: NCI-H226; assay: Growth inhibition of human NCI-H226 cells after 48 hrs by SRB assay; settings: NCI-H226, 48 h; how it was run: as §1
[23] = system: SR; assay: Growth inhibition of human SR cells after 48 hrs by SRB assay; how it was run: as §3
[24] = system: RXF 393; assay: Growth inhibition of human RXF393 cells after 48 hrs by SRB assay; settings: RXF 393, 48 h; how it was run: as §1
[25] = system: UACC-257; assay: Growth inhibition of human UACC257 cells after 48 hrs by SRB assay; settings: UACC-257, 48 h; how it was run: as §3
[26] = system: UO-31; assay: Growth inhibition of human UO31 cells after 48 hrs by SRB assay; settings: UO-31, 48 h; how it was run: as §3
[27] = system: COLO 205; assay: Growth inhibition of human COLO205 cells after 48 hrs by SRB assay; settings: COLO 205, 48 h; how it was run: as §1
[28] = system: Hs-578T; assay: Growth inhibition of human Hs578T cells after 48 hrs by SRB assay; how it was run: as §1
[29] = system: ACHN; assay: Growth inhibition of human ACHN cells after 48 hrs by SRB assay; how it was run: as §1
[30] = system: NCI/ADR-RES; assay: Growth inhibition of human NCI/ADR-RES cells after 48 hrs by SRB assay; how it was run: as §1
[31] = system: SN12C; assay: Growth inhibition of human SN12C cells after 48 hrs by SRB assay; how it was run: as §3
[32] = system: BT-549; assay: Growth inhibition of human BT549 cells after 48 hrs by SRB assay; settings: BT-549, 48 h; how it was run: as §1
[33] = system: SNB-75; assay: Growth inhibition of human SNB75 cells after 48 hrs by SRB assay; settings: SNB-75, 48 h; how it was run: as §3
[34] = system: OVCAR-3; assay: Growth inhibition of human OVCAR3 cells after 48 hrs by SRB assay; settings: OVCAR-3, 48 h; how it was run: as §1
[35] = system: MCF7; assay: Cell cycle arrest in human MCF7 cells assessed as accumulation at S phase at 4 uM after 24 hrs by FACS analysis (reference value: 6.79%)
[36] = system: HCT-116; assay: Growth inhibition of human HCT116 cells after 48 hrs by SRB assay; settings: HCT-116, 48 h; how it was run: as §1
[37] = system: MCF7; assay: Cell cycle arrest in human MCF7 cells assessed as accumulation at G1 phase at 4 uM after 24 hrs by FACS analysis (reference value: 58.33%)
[38] = system: MCF7; assay: Cell cycle arrest in human MCF7 cells assessed as accumulation at G2/M phase at 4 uM after 24 hrs by FACS analysis (reference value: 34.88%)
[39] = system: CCRF-CEM; assay: Growth inhibition of human CCRF-CEM cells after 48 hrs by SRB assay; how it was run: as §1
[40] = system: SK-MEL-2; assay: Growth inhibition of human SK-MEL-2 cells after 48 hrs by SRB assay; settings: SK-MEL-2, 48 h; how it was run: as §3
[41] = system: T47D; assay: Growth inhibition of human T47D cells after 48 hrs by SRB assay; how it was run: as §3
[42] = system: UACC-62; assay: Growth inhibition of human UACC62 cells after 48 hrs by SRB assay; settings: UACC-62, 48 h; how it was run: as §3

SMILES: COc1ccc(/C=C\c2cc(OC)c(OC)c(OC)c2)cc1OCC(=O)Nc1nc2ccc(C(F)(F)F)cc2s1
GI50 [1]: 2890 nM
inhibition of growth at 10 µM [2]: 62%
GI50 [3]: 4650 nM
GI50 [4]: 3240 nM
GI50 [5]: 3900 nM
GI50 [6]: 5380 nM
GI50 [7]: 6250 nM
GI50 [8]: 3100 nM
inhibition of growth at 10 µM [9]: 29%
GI50 [10]: 3380 nM
GI50 [11]: 4660 nM
inhibition of growth at 10 µM [12]: 25%
GI50 [13]: 3140 nM
GI50 [14]: 2840 nM
GI50 [15]: 3550 nM
GI50 [16]: 1840 nM
GI50 [17]: 4480 nM
GI50 [18]: inactive
inhibition of growth at 10 µM [19]: 23%
GI50 [20]: 3750 nM
GI50 [21]: 5220 nM
GI50 [22]: 3170 nM
GI50 [23]: 3350 nM
GI50 [24]: 2270 nM
GI50 [25]: 40000 nM
GI50 [26]: 3590 nM
GI50 [27]: 17100 nM
GI50 [28]: 4180 nM
GI50 [29]: 4820 nM
GI50 [30]: 2120 nM
GI50 [31]: 4430 nM
GI50 [32]: 5230 nM
GI50 [33]: 1580 nM
GI50 [34]: 2110 nM
Activity [35]: 7.15%
GI50 [36]: 3290 nM
Activity [37]: 55.82%
Activity [38]: 37.02%
GI50 [39]: 4270 nM
GI50 [40]: 3980 nM
GI50 [41]: 4790 nM
GI50 [42]: 3900 nM

GI50 [1]: 1 nM
GI50 [3]: 3 nM
GI50 [4]: 3 nM
GI50 [5]: 3 nM
GI50 [6]: 3 nM
GI50 [10]: 1 nM
GI50 [11]: 15 nM
GI50 [14]: 3 nM
GI50 [15]: 7 nM
GI50 [16]: 1 nM
GI50 [20]: 3 nM
GI50 [22]: 3 nM
GI50 [27]: 100 nM
GI50 [29]: 6 nM
GI50 [32]: 10000 nM
GI50 [34]: 1 nM
GI50 [36]: 3 nM
GI50 [39]: 2 nM
GI50 [40]: 3 nM
GI50 [41]: 10000 nM
SMILES: COc1ccc(/C=C\c2cc(OC)c(OC)c(OC)c2)cc1O [COMBRETASTATIN A4]
inhibition of growth at 10 µM [2]: 71%
GI50 [7]: 79 nM
GI50 [8]: 25 nM
inhibition of growth at 10 µM [9]: 87%
inhibition of growth at 10 µM [12]: 63%
GI50 [13]: 5 nM
GI50 [17]: 15 nM
GI50 [18]: 19 nM
inhibition of growth at 10 µM [19]: 89%
GI50 [21]: 2 nM
GI50 [23]: 3 nM
GI50 [24]: 2 nM
GI50 [25]: 3 nM
GI50 [26]: 19 nM
GI50 [28]: 1 nM
GI50 [30]: 1 nM
GI50 [31]: 6 nM
GI50 [33]: 7 nM
Activity [35]: 14.27%
Activity [37]: 24.5%
Activity [38]: 61.23%
GI50 [42]: 5 nM
